Measured values published in ChEMBL document CHEMBL5030531, “Synthetic Glycolipids as Molecular Vaccine Adjuvants: Mechanism of Action in Human Cells and In Vivo Activity” (J Med Chem, 2021).
Activity calls are given as the source filed them. The calls are words filed in the database; no cut-off is given here.

What was measured:
[1] = molecular target: T1, Toll-like receptor 4/MD-2 (Homo sapiens) (UniProt O00206+Q9Y6Y9); experiment: Binding affinity to NTA sensor chip immobilized recombinant human TLR4/MD2 assessed as dissociation rate kinetics by surface plasmon resonance analysis; format: protein-complex assay; conditions: filed as agonist
Summary of the method: (§1)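 Recombinant human TLR4/MD2 complex (20 μg/mL in 10 mM sodium acetate pH 4.0) amine-coupled to NTA chip after NiCl2 and EDC/NHS activation, ethanolamine-blocked. Analytes sonicated 15 min and diluted in PBS-P+ with 5% DMSO, injected over the series 4.34–69.50 μM or 5.34–85.50 μM. Regeneration 50 mM NaOH. Kinetics fitted to 1:1 model after solvent correction.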

[2] = molecular target: Myeloid differentiation primary response protein MyD88 (Homo sapiens) (UniProt Q99836); experiment: Activation of MyD88 dependent pathway in human THP-1 derived macrophages assessed as increase in IL-1 beta secretion at 10 to 25 uM measured after 18 hrs by ELISA; conditions: Macrophage, filed as activator, dose 10-25 µM
Summary of the method: (§2)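 THP-1 cells differentiated with PMA 25 ng/mL for 72 h, then rested 24 h in fresh medium before stimulation with compound (range 0.1–1 to 10–25 μM) in RPMI/10% FBS for 18 h. S-LPS and MPLA used as references. TNFα, IL-1β, IL-6 in supernatants quantified by sandwich ELISA at 450 nm (570 nm correction).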

Mus musculus [3] = experiment: Immuno-adjuvant activity in C57BL/6 mouse assessed as increase in levels of anti-ova total IgG in sera at 10 ug administered subcutaneously on day 1 and as booster dose on day 22 in presence of ovalbumin and […] by ELISA; format: functional, organism-based; conditions: dose 10.0 µg
Summary of the method: (§3)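 Female C57BL/6 mice (n = 8) given 50 μL s.c. in the flank of 500 μg endotoxin-depleted OVA mixed with 10 μg adjuvant in PBS. Booster on opposite flank day 22; OVA-only control group. Tail-vein sera taken days 21 and 41, serially diluted 1:100–1:12 800 and assayed by ELISA on OVA-coated plates (4 μg/mL). Detection with HRP anti-mouse IgG, TMB, A450.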

Macrophage [4] = experiment: Activation of TRIF dependent pathway in human THP-1 derived macrophages assessed as increase in RSAD2 expression measured after 6 hrs; format: tissue-based; conditions: filed as activator
Summary of the method: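 RSAD2 mRNA in differentiated THP-1 macrophages after compound at 10 μM, measured by RT-qPCR (annealing 60 °C) with β-actin housekeeping gene. Expressed as ΔΔCt fold change versus untreated cells; n = 3, Wilcoxon test.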

[5] = molecular target: NACHT, LRR and PYD domains-containing protein 3 (Homo sapiens) (UniProt Q96P20); experiment: Activation of NLRP3 inflammasome in human THP-1 derived macrophages assessed as increase in caspase-1 cleavage at 20 uM by immunoblotting analysis; format: tissue-based; conditions: Macrophage, filed as activator
Summary of the method: (§4)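 After 6 h of compound at 20 μM, differentiated THP-1 macrophage lysates were immunoblotted for pro-caspase-1 and pro-IL-1β. Methanol/chloroform-precipitated supernatants were probed for cleaved caspase-1 and cleaved IL-1β (Asp116), with chemiluminescent detection. Released IL-1β was also measured by ELISA.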

[6] = molecular target: Myeloid differentiation primary response protein MyD88 (Homo sapiens) (UniProt Q99836); experiment: Activation of MyD88 dependent pathway in human THP-1 derived macrophages assessed as increase in TNF alpha secretion at 10 to 25 uM measured after 18 hrs by ELISA; conditions: Macrophage, filed as activator, dose 10-25 µM; summary of the method: as §2
HEK-Blue hTLR4 = experiment: Activation of AP-1 in LPS-stimulated HEK-Blue hTLR4 cells assessed as increase in release of SEAP reporter protein level incubated for 18 hrs by QUANTI-blue assay; format: cell-based; conditions: Homo sapiens, filed as activator
Summary of the method: (§5)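 HEK-Blue hTLR4 cells (HEK293 with CD14, TLR4, MD-2 and NF-κB/AP-1-driven SEAP) in DMEM/10% FBS, seeded overnight (37 °C, 5% CO2), washed, then exposed to compound 0.1–25 μM in fresh medium for 18 h. SEAP in supernatant read with QUANTI-Blue substrate (0.5–4 h, RT) at OD 630 nm. Normalized to 100 ng/mL S. minnesota smooth LPS; mean percentage of three independent experiments.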

Macrophage [7] = experiment: Activation of TRIF dependent pathway in human THP-1 derived macrophages assessed as STAT1 phosphorylation at 10 uM pretreated with anti-IFNAR2 antibody for 1 hr followed by compound addition and measured after 3 hrs by immunoblotting analysis; conditions: filed as activator
Macrophage [8] = experiment: Activation of TRIF dependent pathway in human THP-1 derived macrophages assessed as increase in IFNbeta mRNA expression measured 2 hrs post treatment by real-time PCR; conditions: filed as activator
[9] = molecular target: Myeloid differentiation primary response protein MyD88 (Homo sapiens) (UniProt Q99836); experiment: Activation of MyD88 dependent pathway in human THP-1 derived macrophages assessed as increase in IL-6 secretion at 10 to 25 uM measured after 18 hrs by ELISA; conditions: Macrophage, filed as activator, dose 10-25 µM; summary of the method: as §2
[10] = molecular target: T1, Toll-like receptor 4/MD-2 (Homo sapiens); experiment: Binding affinity to NTA sensor chip immobilized recombinant human TLR4/MD2 assessed as association rate constant by surface plasmon resonance analysis; format: protein-complex assay; conditions: filed as agonist; summary of the method: as §1
Macrophage [11] = experiment: Induction of IL-1beta production in human THP-1 derived macrophages assessed as accumulation of IL-1beta precursor in cell lysates at 20 uM measured up to 18 hrs by ELISA; format: functional, subcellular; conditions: time hrs <=18
Summary of the method: (§6)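 Differentiated THP-1 macrophages treated with compound at 20 μM (S-LPS, R-LPS 100 ng/mL; MPLA 1 μg/mL) for 3, 6 and 18 h. IL-1β measured by ELISA in both cell lysates and supernatants; n = 3, one-way ANOVA versus untreated.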

Mus musculus [12] = experiment: Immuno-adjuvant activity in C57BL/6 mouse assessed as increase in levels of anti-ova total IgG in sera at 10 ug administered subcutaneously in presence of ovalbumin and measured 21 days post immunization by ELISA; format: functional, organism-based; conditions: dose 10.0 µg, time 21.0 day; summary of the method: as §3
Macrophage [13] = experiment: Inhibition of IL-1beta release in human THP-1 derived macrophages pretreated with NLRP3 inhibitor MCC950 for 1 hr followed by compound addition and measured after 6 hrs by ELISA and immunoblotting analysis; format: functional, tissue-based
Summary of the method: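 Differentiated THP-1 macrophages preincubated 1 h with MCC950 at 0.01, 0.1, 1 and 10 μM. Cells were then stimulated 6 h with compound at 20 μM or with S-LPS at 100 ng/mL. Secreted IL-1β measured by ELISA and by immunoblot of supernatants.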

Macrophage [14] = experiment: Activation of TRIF dependent pathway in human THP-1 derived macrophages assessed as increase in IFNbeta mRNA expression by measuring fold increase measured 2 hrs post treatment by real-time PCR relative to control; conditions: filed as activator
[15] = molecular target: T1, Toll-like receptor 4/MD-2 (Homo sapiens); experiment: Binding affinity to NTA sensor chip immobilized recombinant human TLR4/MD2 assessed as maximum response by surface plasmon resonance analysis; format: protein-complex assay; conditions: filed as agonist; summary of the method: as §1
[16] = molecular target: Toll-like receptor 4 (Homo sapiens) (UniProt O00206); experiment: Antagonist activity at human TLR4 in LPS-stimulated HEK-Blue hTLR4 cells assessed as inhibition of LPS-induced SEAP production at 0.1 to 25 uM incubated for 18 hrs by QUANTI-blue assay; conditions: dose 0.1-25 µM
[17] = molecular target: Myeloid differentiation primary response protein MyD88 (Homo sapiens) (UniProt Q99836); experiment: Activation of MyD88 dependent pathway in human THP-1 derived macrophages assessed as increase in NF-kappaB p65 phosphorylation at 10 uM measured after 1 hr by immunoblotting analysis; format: tissue-based; conditions: Macrophage, filed as activator
Summary of the method: (§7)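 PMA-differentiated THP-1 macrophages treated with compound at 10 μM (S-LPS 100 ng/mL, MPLA 1 μg/mL as references) and harvested at set times. RIPA lysates with protease/phosphatase inhibitors separated by SDS-PAGE, transferred to PVDF and probed for phospho-p65 (Ser536) and phospho-p38 (Thr180/Tyr182) with β-actin as loading control. Detection by chemiluminescence, densitometry; representative of at least two experiments.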

[18] = Toxicity in C57BL/6 […] assessed as local response at injection site at 10 ug observed daily for 7 days; conditions: mouse, in vivo, 168 h; dose 10 µg, time 7 day
Summary of the method: (§8)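 Six-week-old female C57BL/6 mice were injected subcutaneously in the flank with 10 μg adjuvant in 50 μL PBS. Mice were monitored and weighed daily for 7 days, with injection-site response and alertness noted. Group size is n = 3 per treatment in the methods and n = 4 in the figure legend.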

[19] = molecular target: Nuclear factor NF-kappa-B complex (Homo sapiens) (UniProt Q00653+P19838+Q04206); experiment: Activation of NF-kappaB in LPS-stimulated HEK-Blue hTLR4 cells assessed as increase in release of SEAP reporter protein level incubated for 18 hrs by QUANTI-blue assay; format: cell-based; conditions: filed as activator; summary of the method: as §5
[20] = Toxicity in C57BL/6 […] assessed as state of alertness at 10 ug observed daily for 7 days; conditions: mouse, in vivo, 168 h; dose 10 µg, time 7 day; summary of the method: as §8
[21] = molecular target: Toll-like receptor 2 (Homo sapiens) (UniProt O60603); experiment: Agonist activity human TLR2 in PAM2CSK4 stimulated HEK-Blue hTLR2 cells at 0.1 to 25 uM incubated for 18 hrs by QUANTI-blue assay; format: cell-based; conditions: dose 0.1-25 µM
Summary of the method: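 HEK-Blue hTLR2 cells exposed 18 h to compound (0.1–25 μM); SEAP in supernatant by QUANTI-Blue at OD 630 nm. Values normalized to PAM2CSK4 (10 ng/mL, 18 h) and expressed as mean percentage of three independent experiments.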

Macrophage [22] = experiment: Activation of TRIF dependent pathway in human THP-1 derived macrophages assessed as increase in IRF3 phosphorylation at 10 uM measured up to 3 hrs by immunoblotting analysis; format: tissue-based; conditions: filed as activator, time hrs <=3
Summary of the method: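 Differentiated THP-1 macrophages exposed to compound at 10 μM, alongside S-LPS and R-LPS (100 ng/mL each) and MPLA (1 μg/mL), and collected over a time course. Lysates were immunoblotted for phospho-IRF3 (Ser386) with β-actin as loading control and detected by chemiluminescence.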

[23] = Toxicity in C57BL/6 […] assessed as effect on body weight at 10 ug measured daily for 7 days; conditions: mouse, in vivo, 168 h; dose 10 µg, time 7 day; summary of the method: as §8
[24] = molecular target: NACHT, LRR and PYD domains-containing protein 3 (Homo sapiens) (UniProt Q96P20); experiment: Activation of NLRP3 inflammasome in human THP-1 derived macrophages assessed as increase in IL-1beta maturation and release at 20 uM measured after 6 hrs by ELISA; format: tissue-based; conditions: Macrophage, filed as activator; summary of the method: as §4
[25] = molecular target: Toll-like receptor 4 (Homo sapiens) (UniProt O00206); experiment: Activation of human TLR4 in IL-1beta stimulated HEK-Blue Null cells assessed as NF-kappaB activation at 0.1 to 25 uM incubated for 18 hrs by QUANTI- blue assay; format: tissue-based; conditions: dose 0.1-25 µM
Summary of the method: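 HEK-Blue Null cells, which carry the SEAP reporter but lack LPS receptors, were given compound (0.1–25 μM) for 18 h. SEAP was read by QUANTI-Blue at OD 630 nm and normalized to 100 ng/mL human IL-1β as positive control. Results are the mean percentage of three independent experiments.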

[26] = molecular target: Myeloid differentiation primary response protein MyD88 (Homo sapiens) (UniProt Q99836); experiment: Activation of MyD88 dependent pathway in human THP-1 derived macrophages assessed as increase in MAPK p38 phosphorylation at 10 uM measured after 1 hr by immunoblotting analysis; format: tissue-based; conditions: Macrophage, filed as activator; summary of the method: as §7
Macrophage [27] = experiment: Induction of IL-1beta production in human THP-1 derived macrophages assessed as secretion of IL-1beta mature form in supernatant at 20 uM measured up to 18 hrs by ELISA; format: functional, tissue-based; conditions: time hrs <=18; summary of the method: as §6

Sequence of Myeloid differentiation primary response protein MyD88 (Homo sapiens) (Q99836 whole entry): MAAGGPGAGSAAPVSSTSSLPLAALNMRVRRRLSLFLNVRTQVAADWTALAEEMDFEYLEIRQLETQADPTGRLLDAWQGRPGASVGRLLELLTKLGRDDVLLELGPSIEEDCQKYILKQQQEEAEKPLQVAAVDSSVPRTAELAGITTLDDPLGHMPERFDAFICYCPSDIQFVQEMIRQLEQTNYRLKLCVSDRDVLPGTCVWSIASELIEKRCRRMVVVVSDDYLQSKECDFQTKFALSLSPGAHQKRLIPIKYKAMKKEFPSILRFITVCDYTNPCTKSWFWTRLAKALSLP
Sequence of NACHT, LRR and PYD domains-containing protein 3 (Homo sapiens) (Q96P20 whole entry, the tested form may be a part): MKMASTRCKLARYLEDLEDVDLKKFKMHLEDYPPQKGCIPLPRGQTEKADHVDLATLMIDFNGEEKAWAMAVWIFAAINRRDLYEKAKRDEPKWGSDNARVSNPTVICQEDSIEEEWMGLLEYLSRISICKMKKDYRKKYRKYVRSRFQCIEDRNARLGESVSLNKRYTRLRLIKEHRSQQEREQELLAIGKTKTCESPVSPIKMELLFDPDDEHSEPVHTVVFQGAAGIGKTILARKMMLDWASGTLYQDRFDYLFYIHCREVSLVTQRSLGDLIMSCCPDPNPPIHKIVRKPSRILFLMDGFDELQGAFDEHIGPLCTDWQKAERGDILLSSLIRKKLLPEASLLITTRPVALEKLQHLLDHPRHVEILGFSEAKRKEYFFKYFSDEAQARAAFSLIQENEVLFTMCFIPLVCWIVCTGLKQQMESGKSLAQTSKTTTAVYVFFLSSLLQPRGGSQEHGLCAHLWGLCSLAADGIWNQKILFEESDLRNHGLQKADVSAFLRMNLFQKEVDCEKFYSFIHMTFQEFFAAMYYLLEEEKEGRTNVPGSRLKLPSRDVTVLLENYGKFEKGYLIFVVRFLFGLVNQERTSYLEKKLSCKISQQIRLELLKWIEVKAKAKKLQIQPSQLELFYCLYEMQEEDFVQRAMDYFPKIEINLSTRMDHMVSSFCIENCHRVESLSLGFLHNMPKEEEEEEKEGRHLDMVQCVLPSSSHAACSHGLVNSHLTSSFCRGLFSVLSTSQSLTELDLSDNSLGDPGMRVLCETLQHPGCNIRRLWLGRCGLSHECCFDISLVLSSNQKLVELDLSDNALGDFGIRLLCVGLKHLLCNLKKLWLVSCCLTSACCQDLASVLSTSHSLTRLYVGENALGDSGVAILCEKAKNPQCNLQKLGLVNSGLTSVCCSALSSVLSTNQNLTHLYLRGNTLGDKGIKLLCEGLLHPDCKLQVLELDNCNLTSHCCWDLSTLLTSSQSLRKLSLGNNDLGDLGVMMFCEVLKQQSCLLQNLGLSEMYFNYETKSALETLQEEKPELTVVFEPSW
Sequence of Toll-like receptor 4 (Homo sapiens) (O00206 whole entry): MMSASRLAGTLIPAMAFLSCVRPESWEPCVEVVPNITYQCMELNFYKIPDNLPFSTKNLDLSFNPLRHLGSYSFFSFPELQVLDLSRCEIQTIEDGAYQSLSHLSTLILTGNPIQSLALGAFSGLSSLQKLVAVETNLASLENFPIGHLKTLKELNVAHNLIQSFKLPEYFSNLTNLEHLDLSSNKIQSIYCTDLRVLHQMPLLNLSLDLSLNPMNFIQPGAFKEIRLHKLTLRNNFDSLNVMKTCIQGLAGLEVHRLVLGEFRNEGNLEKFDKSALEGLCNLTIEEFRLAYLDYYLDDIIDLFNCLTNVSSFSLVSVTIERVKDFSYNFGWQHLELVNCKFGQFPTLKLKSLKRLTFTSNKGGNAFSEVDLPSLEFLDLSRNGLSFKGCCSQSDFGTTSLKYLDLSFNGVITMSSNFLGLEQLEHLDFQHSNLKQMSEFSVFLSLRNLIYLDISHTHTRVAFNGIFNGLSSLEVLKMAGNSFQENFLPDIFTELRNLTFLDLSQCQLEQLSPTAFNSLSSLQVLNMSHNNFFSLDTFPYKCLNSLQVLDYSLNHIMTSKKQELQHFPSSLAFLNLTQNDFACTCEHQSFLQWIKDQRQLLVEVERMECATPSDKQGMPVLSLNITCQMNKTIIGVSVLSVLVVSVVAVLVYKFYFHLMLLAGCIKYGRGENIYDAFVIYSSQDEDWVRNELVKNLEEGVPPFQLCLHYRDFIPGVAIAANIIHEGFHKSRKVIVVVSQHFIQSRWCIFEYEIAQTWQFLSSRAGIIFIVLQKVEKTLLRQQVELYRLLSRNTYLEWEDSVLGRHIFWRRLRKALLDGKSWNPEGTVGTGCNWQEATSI
Sequence of Nuclear factor NF-kappa-B complex (Homo sapiens) (P19838 whole entry, looked up): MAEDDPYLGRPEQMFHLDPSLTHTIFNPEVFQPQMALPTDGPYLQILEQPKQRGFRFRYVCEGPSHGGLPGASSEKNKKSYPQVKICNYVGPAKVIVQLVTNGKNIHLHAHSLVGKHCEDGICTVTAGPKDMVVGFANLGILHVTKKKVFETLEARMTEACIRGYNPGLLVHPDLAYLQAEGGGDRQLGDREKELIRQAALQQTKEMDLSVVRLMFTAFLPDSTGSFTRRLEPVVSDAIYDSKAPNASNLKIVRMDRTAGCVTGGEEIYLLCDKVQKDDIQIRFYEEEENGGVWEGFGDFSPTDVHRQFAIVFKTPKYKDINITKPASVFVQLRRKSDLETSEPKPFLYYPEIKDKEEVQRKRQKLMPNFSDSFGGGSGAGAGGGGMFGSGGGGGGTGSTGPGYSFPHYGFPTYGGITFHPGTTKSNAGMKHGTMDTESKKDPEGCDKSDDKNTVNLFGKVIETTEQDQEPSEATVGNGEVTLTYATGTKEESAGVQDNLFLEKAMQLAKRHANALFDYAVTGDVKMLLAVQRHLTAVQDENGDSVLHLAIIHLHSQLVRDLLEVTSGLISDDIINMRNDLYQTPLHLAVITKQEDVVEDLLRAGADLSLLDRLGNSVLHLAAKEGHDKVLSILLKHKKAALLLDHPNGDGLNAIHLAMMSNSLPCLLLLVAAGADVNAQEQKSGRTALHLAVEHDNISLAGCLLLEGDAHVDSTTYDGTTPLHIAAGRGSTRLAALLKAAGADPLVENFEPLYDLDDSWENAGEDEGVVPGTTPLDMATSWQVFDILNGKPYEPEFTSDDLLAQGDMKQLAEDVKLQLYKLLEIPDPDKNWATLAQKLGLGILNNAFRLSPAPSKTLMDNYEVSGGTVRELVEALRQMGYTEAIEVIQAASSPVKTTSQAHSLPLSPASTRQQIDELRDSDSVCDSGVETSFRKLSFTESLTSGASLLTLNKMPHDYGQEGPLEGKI
Sequence of Nuclear factor NF-kappa-B complex (Homo sapiens) (Q00653 whole entry, looked up): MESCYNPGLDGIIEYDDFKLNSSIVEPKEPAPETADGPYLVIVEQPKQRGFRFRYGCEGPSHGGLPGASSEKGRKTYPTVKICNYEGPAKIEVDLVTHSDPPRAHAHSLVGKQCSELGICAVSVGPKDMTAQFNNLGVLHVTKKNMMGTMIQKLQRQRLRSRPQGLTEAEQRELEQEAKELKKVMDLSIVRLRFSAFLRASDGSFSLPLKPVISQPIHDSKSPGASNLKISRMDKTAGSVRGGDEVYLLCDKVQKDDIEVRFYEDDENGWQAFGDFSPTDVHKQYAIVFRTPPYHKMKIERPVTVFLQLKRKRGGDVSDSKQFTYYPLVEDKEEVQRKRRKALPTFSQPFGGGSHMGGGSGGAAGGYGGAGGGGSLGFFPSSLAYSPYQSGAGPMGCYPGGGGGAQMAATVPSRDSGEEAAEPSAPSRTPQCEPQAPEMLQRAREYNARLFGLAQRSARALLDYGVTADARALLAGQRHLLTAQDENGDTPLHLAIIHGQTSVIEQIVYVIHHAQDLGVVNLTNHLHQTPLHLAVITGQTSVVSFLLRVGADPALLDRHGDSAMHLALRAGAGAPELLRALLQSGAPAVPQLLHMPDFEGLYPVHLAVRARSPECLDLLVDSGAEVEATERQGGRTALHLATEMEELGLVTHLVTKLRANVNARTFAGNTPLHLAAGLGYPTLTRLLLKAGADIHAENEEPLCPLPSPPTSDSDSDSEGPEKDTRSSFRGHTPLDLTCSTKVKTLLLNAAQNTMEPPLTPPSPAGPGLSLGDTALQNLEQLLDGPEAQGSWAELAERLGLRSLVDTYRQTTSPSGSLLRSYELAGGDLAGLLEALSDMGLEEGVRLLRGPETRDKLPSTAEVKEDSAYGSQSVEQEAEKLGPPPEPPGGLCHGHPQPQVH
Sequence of Nuclear factor NF-kappa-B complex (Homo sapiens) (Q04206 whole entry, looked up): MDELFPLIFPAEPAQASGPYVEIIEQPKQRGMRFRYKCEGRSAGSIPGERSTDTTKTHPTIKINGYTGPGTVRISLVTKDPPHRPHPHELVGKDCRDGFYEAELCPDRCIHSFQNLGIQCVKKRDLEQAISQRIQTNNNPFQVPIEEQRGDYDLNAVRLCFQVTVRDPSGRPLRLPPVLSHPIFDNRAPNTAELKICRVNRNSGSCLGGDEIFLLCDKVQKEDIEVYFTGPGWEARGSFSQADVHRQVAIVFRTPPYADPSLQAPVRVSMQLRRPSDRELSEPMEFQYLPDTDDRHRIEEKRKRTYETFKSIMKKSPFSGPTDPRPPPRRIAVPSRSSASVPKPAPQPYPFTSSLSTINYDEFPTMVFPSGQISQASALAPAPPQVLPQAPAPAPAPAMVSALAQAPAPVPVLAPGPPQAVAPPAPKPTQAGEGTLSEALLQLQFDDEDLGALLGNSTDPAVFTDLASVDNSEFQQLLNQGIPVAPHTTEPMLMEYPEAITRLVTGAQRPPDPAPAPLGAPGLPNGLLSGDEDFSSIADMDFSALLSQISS

In the case of `CCCCCCCCCCCC(=O)N[C@H]1[C@@H](OP(=O)([O-])[O-])O[C@H](CO)[C@@H](OC(=O)CCCCCCCCCCC)[C@@H]1OC(=O)CCCCCCCCCCC.[Na+].[Na+]`, the Kdiss [1] was 5.19 10^-4/s, the Activity [2] was “Active” and the Activity (Mus musculus [3]) was “Active”. The Activity (Macrophage [4]) was “Active”, the Activity [5] was “Active” and the Activity [6] was “Active”. The Activity (HEK-Blue hTLR4) was “Dose-Dependent Effect”, the Activity (Macrophage [7]) was “Active” and the Activity (Macrophage [8]) was “Active”. For the same compound, the Activity [9] was “Active”, the Ka [10] was 9.15 10^2/Ms and the Activity (Macrophage [11]) was “Active”. The Activity (Mus musculus [12]) was “Active”, the inhibition (Macrophage [13]) was “Dose-Dependent Effect” and the fold change (FC) (Macrophage [14]) was 20. The Rmax [15] was 29.1 RU, the Activity [16] was “inactive” and the Activity [17] was “Active”. The Activity [18] was “Non-Toxic”, the Activity [19] was “Dose-Dependent Effect” and the Activity [20] was “Non-Toxic”. For the same compound, the Activity [21] was “inactive”, the Activity (Macrophage [22]) was “Active” and the Activity [23] was “Non-Toxic”. The Activity [24] was “Active”, the Activity [25] was “inactive” and the Activity [26] was “Active”. For the same compound, the Activity (Macrophage [27]) was “Active”.
